Experimental data taken from ChEMBL document CHEMBL4732029, “Synthesis and evaluation of bis(imino)anthracene derivatives as G-quadruplex ligands” (RSC Med Chem, 2021).
pIC50: −log10 of the molar value.

Test system: HeLa
Experiment: Cytotoxicity against human HeLa cells assessed as reduction in cell viability incubated for 24 hrs by MTT assay
Assay type: functional, cell-based

`CN(C)c1ccc(Nc2c3ccc(NC(=O)CCN4CCCC4)cc3nc3cc(NC(=O)CCN4CCCC4)ccc23)cc1` showed a pIC50 of 5.28.

Test system: HeLa
Experiment: Cytotoxicity against human HeLa cells assessed as reduction in cell viability incubated for 24 hrs by presto blue assay
Assay type: functional, cell-based
Outline: (§1)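 HeLa cells (ATCC CCL-2) were exposed to each compound at 100, 30, 10 and 1 µM for 24 h. Viability was read by PrestoBlue absorbance and normalized to a DMSO negative control; doxorubicin served as positive control. Data are mean and SEM. IC50 came from the percentage viability plotted against log concentration, with R squared reported.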

Compared with `C(=N\Cc1ccc2c(c1)OCO2)/c1c2ccccc2c(/C=N/Cc2ccc3c(c2)OCO3)c2ccccc12`, `C(=N\CCc1c[nH]c2ccccc12)/c1c2ccccc2c(/C=N/CCc2c[nH]c3ccccc23)c2ccccc12` is 0.23 log units lower in pIC50: 4.74 for the first, 4.51 for the second. The first is the more potent here.

`C(=N\CCN1CCCCC1)/c1c2ccccc2c(/C=N/CCN2CCCCC2)c2ccccc12` and `Cc1cnc(/N=C/c2c3ccccc3c(/C=N/c3ncc(C)s3)c3ccccc23)s1` are within 0.2 log units of each other in pIC50: 4.62 for the first, 4.69 for the second.

Test system: HeLa
Experiment: Cytotoxicity against human HeLa cells
Assay type: functional, cell-based
Outline: as §1

First: CN(C)CCNC(=O)c1cccn2c(=O)c3cc4ccccc4cc3nc12
Second: CN1CCC[C@H]1CCNC(=O)c1cn2c3c(c(N4CCC(c5cnccn5)C4)c(F)cc3c1=O)Oc1cc3ccccc3cc1-2 (stereo partly specified) [QUARFLOXIN]
The pIC50 of the first is 0.99 log units higher: 6.34 for the first, 5.35 for the second. The first is the more potent here.

Compared with `Cc1cnc(CNC(=O)c2c(=O)c3ccc(N4CCCN(C)CC4)nc3n3c2sc2ccccc23)cn1` [CX-5461], `Cc1cc2c3c([n+](C)c4ccc(F)cc4c3c1)-c1cc(F)ccc1N2C` is 1.54 log units higher in pIC50: 5.16 for the first, 6.70 for the second. The second is the more potent here.

Compared with `COc1cccc2c1C(=O)c1c(O)c3c(c(O)c1C2=O)C[C@@](O)(C(=O)CO)C[C@@H]3O[C@H]1C[C@H](N2CCO[C@H](OC)C2)[C@H](O)[C@H](C)O1` [NEMORUBICIN], `COc1cccc2c1C(=O)c1c(O)c3c(c(O)c1C2=O)C[C@@](O)(C(=O)CO)C[C@@H]3O[C@H]1C[C@H](N)[C@H](O)[C@H](C)O1` [DOXORUBICIN] is 0.67 log units lower in pIC50: 7.10 for the first, 6.43 for the second.
